High-throughput results from PubChem.
MBD2 DNA inh = inhibitors of human MBD2 binding to methylated oligonucleotide. 370,000 compounds, 0.31% hits. TR-FRET. inhibition, % at 4.4 µM; in the data active = inhibition above about 13%
Target sequence (Q9UBB5 whole entry, looked up): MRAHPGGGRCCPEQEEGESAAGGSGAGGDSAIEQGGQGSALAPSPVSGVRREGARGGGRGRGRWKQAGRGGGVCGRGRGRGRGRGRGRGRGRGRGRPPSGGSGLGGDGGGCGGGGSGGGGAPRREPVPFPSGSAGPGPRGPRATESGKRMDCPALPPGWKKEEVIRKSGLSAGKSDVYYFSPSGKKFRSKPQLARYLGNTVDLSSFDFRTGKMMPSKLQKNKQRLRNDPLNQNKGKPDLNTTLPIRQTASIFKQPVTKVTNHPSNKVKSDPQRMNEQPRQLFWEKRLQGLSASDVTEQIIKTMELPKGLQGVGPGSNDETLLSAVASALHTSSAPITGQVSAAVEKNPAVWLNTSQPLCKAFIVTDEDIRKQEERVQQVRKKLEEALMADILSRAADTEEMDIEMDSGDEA
TDP2 absorb = TDP2 (human) inhibition, absorbance primary screen; O95551; recombinant TDP2, T5PNP hydrolysis, p-nitrophenol absorbance 415 nm; inhibition, % at 12.8 µM; 370,000 compounds, 0.34% hits; AID 720702;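 active = inhibition above the mean of all tested compounds plus 3 SD, set per campaign, cut at about 25% in these data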;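 also: 0% = DMSO with enzyme and 100% = buffer with substrate but no TDP2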
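test system = human TDP2 enzyme | input = TDP2 enzyme at 120 nM final | medium = 50 mM Tris-HCl pH 7.5 with Mg2+, KCl, DTT, BSA | also added = T5PNP substrate, 5 mM | times = 2 h at 37 °C | technique = epi absorbance | benchmarks = high control without enzyme, low control DMSO plus TDP2 | replication = each compound tested once, singlicate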
LEDGF integ inh = blocks HIV-1 LEDGF/p75-dependent DNA integration | TR-FRET IN-LEDGF/p75 DNA integration, Eu/Cy5 | inhibition, % at 3.7 µM | 370,000 compounds, 0.64% hits | AID 743269;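 active = inhibition above the screen-wide mean plus 3 SD, cut at about 13% in these data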;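 also: signal is the Cy5 over europium emission ratio at 671 and 618 nm; 0% = plate median of compound wells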
UHRF1 binding = UHRF1 methyl-DNA binding inhibition; Q96T88; UHRF1 binding to methylated oligo, TR-FRET; inhibition, % at 4.4 µM; 370,000 compounds, 0.75% hits; in the data active = inhibition above about 21%;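 also: UHRF1 SRA domain binding a hemimethylated CpG hairpin DNA probe; 0% = median of test compound wells and 100% = reference inhibitor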
* hit, by the source's call. Sampled rows, rich in hits. Any-hit rate of the full collection: about 1.6%.

SMILES | MBD2 DNA inh | TDP2 absorb | LEDGF integ inh | UHRF1 binding
C=CCNC(=O)c1onc(CSc2cc(C)cc(C)c2)c1C(=O)NCC=C | -1 | 0 | 0 | 0
Cc1ccc(S(=O)(=O)N(CC(=O)NN=C2CCN(C)CC2)c2ccc(C(C)C)cc2)cc1 | 2 | 3 | 0 | 34*
Cc1ccc(-c2csc(NCCn3c(-c4ccncc4)nc4ccccc43)n2)cc1 | -4 | -9 | 0 | 22*
CSc1nc(SCc2ccccc2)[nH]c(=O)n1 | 4 | -10 | 0 | 11
O=C1CN(C(=O)COC(=O)c2oc3ccccc3c2COc2ccccc2)c2ccccc2N1 | 4 | -2 | 1 | 5
O=S(=O)(NCc1ccccc1)c1ccc(Cl)cc1 | 4 | -14 | 0 | -2
O=C(O)c1ccc(NS(=O)(=O)c2ccc(Cl)c(C(=O)Nc3ccccc3)c2)cc1 | -3 | -9 | 4 | 23*
Cc1cc(NC(=O)COc2ccc(F)c(Cl)c2)no1 | -2 | -6 | -3 | -1
CCOC(=O)[C@]12CCC=C1N(Cc1ccccc1)C(=O)[C@H](CC(=O)NCCC(C)C)C2 | -3 | 4 | -3 | 24*
O=C(COc1ccccc1F)NCc1nc2ccccc2[nH]1 | 11 | 0 | 2 | 22*
CCOC(=O)[C@]12CCC=C1N(Cc1ccc3c(c1)OCO3)C(=O)[C@H](CC(=O)NCc1cccc3ccccc13)C2 | -3 | 3 | -1 | 1
CCOC(=O)C1CCCN(C(=O)c2cc(Cl)ccc2Cl)C1 (stereo not given) | 10 | 3 | 0 | 22*
COc1cccc(CC2(CO)CCCN(Cc3ccccc3Cl)C2)c1 (stereo not given) | -4 | 1 | 3 | -1
CCc1nnc(NC(=O)c2ccc(COc3ccccc3Cl)o2)s1 | -1 | 18 | -3 | 28*
COc1ccc(-c2nnc(SCC(=O)N(C)C3CCS(=O)(=O)C3)n2N)cc1OC (stereo not given) | 6 | -5 | -2 | 42*
O=C(c1ccc(F)cc1)C1CCN(C(=O)c2ccncc2)CC1 | -6 | 7 | 0 | 80*
Cc1cc(C)n2cc(CSCc3ccco3)nc2n1 | -1 | 10 | 1 | -3
Cc1ccc(-n2nc(-c3ccco3)cc2C(=O)O)c(C)c1 | 9 | -1 | 5 | 25*
c1ccc(-c2noc(CSc3nnnn3C3CCCCC3)n2)cc1 | 0 | -7 | -3 | 0
O=C1CC2(CCN(C(=O)c3ccc(F)cc3)CC2)Oc2ccccc21 | -3 | -6 | 40* | 2
O=C(O)c1ccccc1C(=O)c1cccs1 | 8 | -1 | 1 | 24*
O=C(COC(=O)C1COc2ccccc2O1)Nc1cccc(Cl)c1 (stereo not given) | 4 | -9 | 4 | -1
CCCC(C)NC(=O)COC(=O)c1ccc2c(c1)C(=O)N(Cc1ccco1)C2=O (stereo not given) | 2 | -8 | 2 | -3
Cc1ccc(Nc2nc(C)c3c(n2)CC(C)CC3=O)c(C)c1 (stereo not given) | -6 | 13 | -1 | 28*
Cc1noc(C)c1NC(=O)N(C)C[C@@H]1Oc2ncc(Br)cc2C(=O)N([C@@H](C)CO)C[C@H]1C | 10 | 0 | -5 | 5
SMILES | MBD2 DNA inh | TDP2 absorb | LEDGF integ inh | UHRF1 binding
CN1CCN(c2ccc(S(=O)(=O)N3CCOCC3)cc2NC(=O)CSCc2ccccc2)CC1 | -6 | -9 | -1 | -2
Nc1nc2ncc(C(=O)c3cc(F)ccc3O)cc2s1 | 7 | 17 | -3 | 22*
Cc1ccccc1CNC(=O)CCn1nc(C)c2c(C)n(-c3ccccc3)nc2c1=O | 10 | 1 | 1 | 22*
Nc1nc(Cn2nnc(-c3ccccc3Cl)n2)nc(N2CCOCC2)n1 | 0 | 6 | -1 | 29*
Cc1ccc(-n2c3c(c(=O)[nH]c2=O)C(NS(=O)(=O)c2ccc(Cl)cc2)(C(F)(F)F)C(=O)N3)cc1 (stereo not given) | 4 | 2 | 2 | 28*
CC(C)(C)OC(=O)C[C@@H]1C/C=C\C[C@@H](CC(=O)NCCO)C(=O)NCCOC1=O | -1 | 10 | 18* | 2
CC(C)CNC(=O)CC(=O)NN=C1CCCC1 | -1 | -6 | -8 | 1
CC1CCCN(C(=O)Cn2nnc(-c3ccc([N+](=O)[O-])cc3)n2)C1 (stereo not given) | 1 | -5 | -2 | 29*
COc1ccc(-c2nc3ccc(C)cn3c2CC2CCCCC2)cc1OC | 9 | 10 | 1 | 22*
Cc1ccc(OCC(=O)NNC(=O)c2cccnc2)cc1 | 8 | 4 | 4 | 27*
COc1ccc(CCNS(=O)(=O)c2cc3c4c(c2)CC(=O)N4CCC3)cc1 | 3 | 3 | 1 | 26*
Cc1ccc(-n2c3c(c(=O)[nH]c2=O)C(NS(=O)(=O)c2ccc(C)cc2)(C(F)(F)F)C(=O)N3)cc1 (stereo not given) | 3 | -14 | 6 | 18
COc1ccc(NC(=O)Cn2c(=O)n(CC3CCCO3)c(=O)c3ccccc32)c(OC)c1 (stereo not given) | 8 | -2 | 5 | 22*
O=C(c1cccc(F)c1)N1CCN(S(=O)(=O)c2ccccc2)CC1 | -2 | 2 | -1 | 0
Cc1nn(C)c(Cl)c1/C=C/C(=O)O | 2 | 0 | -7 | 0
CC(=O)Nc1ccc(O)c(-c2nc3ccccc3s2)c1 | 1 | -2 | -5 | 39*
Cc1oc2c(CN(C)C)c(O)ccc2c(=O)c1-c1cscn1 | -3 | 38* | 0 | 4
Cc1nnc(C)n1/N=C/c1ccc(-c2ccccc2Cl)o1 | 5 | 14 | -5 | 3
COc1ccc(-c2cc(-c3ccccc3)nc(Cl)n2)cc1OC | -4 | -5 | 3 | 30*
CC(=O)N1CC2(CC(c3ccccc3F)=NO2)CN1c1ccc(Cl)cc1 (stereo not given) | 8 | 1 | 0 | 22*
Cc1ccc(-c2c[n+](CC(=O)Nc3nc(-c4ccc(F)cc4)cs3)c3n2CCC3)cc1 | 2 | 0 | -3 | 2
Oc1ccc(CNc2ccccc2F)c2cccnc12 | 0 | -3 | -7 | -5
COc1ccc(OC)c(NC(=O)COC(=O)/C=C/c2ccccc2Cl)c1 | -1 | -10 | -3 | -1
CCOC(=O)Cc1csc(SCC(=O)NC2CCCC(C)C2C)n1 (stereo not given) | 2 | 8 | 0 | -2
COc1ccc(Cc2ccccc2C(=O)O)cc1 | 2 | 5 | 3 | 3
SMILES | MBD2 DNA inh | TDP2 absorb | LEDGF integ inh | UHRF1 binding
CC(C)CCNC(=O)C1(C)CCN1Cc1ccc2ccccc2c1 (stereo not given) | 2 | 3 | 3 | 34*
C=C(C)c1cccc(C(C)(C)NC(=O)N2CCCCC2CC)c1 (stereo not given) | 7 | 7 | 3 | 22*
COc1ccc(CCNCC(=O)Nc2c(C)cc(C)cc2C)cc1OC | 4 | 14 | 0 | 21*
CC(C)c1nc(SCC(=O)N2CCc3ccccc32)n[nH]1 | -1 | 1 | 3 | 0
Cc1nnc(SCC(=O)NCc2ccccc2Cl)[nH]c1=O | 3 | 2 | 1 | 21*
C[C@]12C=CC(=O)C=C1CC[C@@H]1[C@@H]2[C@@H](O)C[C@@]2(C)[C@H]1CC[C@]2(O)C(=O)CO | -6 | 2 | 5 | 0
